Results collected from several papers.
Target: cAMP-dependent protein kinase catalytic subunit beta (PRKACB, Homo sapiens, UniProt P22694)

O=C(Nc1cnn(-c2csc(C(=O)NC3COC3)c2)c1)Nc1ccccc1Cl  remaining activity (enzyme activity, inhibitor; 5 µM): 99%
CC(C)(O)[C@H]1CC[C@H](Nc2ccc3ncc(-c4cccc(C(F)(F)F)c4)n3n2)CC1  remaining activity (enzyme activity, inhibitor; 1 µM): 97.7%
Cn1cnc(Br)c1C1=CN(c2ncnc3[nH]cnc23)CCS1  inhibition (enzyme activity, inhibitor, radiometric; 50 nM): 18.7%
C[C@H](c1ccnc(Nc2nc3ccc(-c4cc(N(C)C)ncn4)cc3[nH]2)c1)N1CCN(C(=O)CC(F)(F)F)CC1  remaining binding (cell-free assay, competition with immobilised ligand; 0.1 µM): 100%
Cc1ccc(C(=O)NCc2ccsc2)cc1C#Cc1cn(C(C)C)c2ncnc(N)c12  activity vs control (enzyme activity, inhibitor; 1 µM): 111%
COc1cc(-c2cc(-c3ccc(N4CCNCC4)cc3)cnc2C)cc(OC)c1OC  inhibition (enzyme activity, inhibitor; 1 µM): 3%
Cc1sc(C(=O)NC2COC2)cc1-n1cc(NC(=O)Nc2c(F)cccc2Cl)cn1  remaining activity (enzyme activity, inhibitor; 10 µM): 104%
COc1cc(Cl)c(C(=O)N[C@@H](CN[C@H]2CC[C@@H](N)CC2)Cc2ccc(C#N)cc2)cc1-c1ccc(CN[C@H](C)c2ccc(C)cc2)o1  remaining activity (enzyme activity, inhibitor; 1 µM): 66%
CN1CC(Oc2cnc(C#N)cc2-c2ccn3nc(NC(=O)C4CC4)cc3c2)C1  inhibition (enzyme activity, inhibitor; 1 µM): -10%
O=C(Nc1cccnn1)N1CCC(=Cc2cccc(Oc3ccc(C(F)(F)F)cn3)c2)CC1  remaining binding (cell-free assay, competition with immobilised ligand; 1 µM): 100%
Nc1ncnc2occ(-c3ccc(NC(=O)Nc4cc(C(F)(F)F)ccc4F)cc3)c12  remaining activity (enzyme activity, inhibitor; 20 µM): 22%
Cc1ccc(C(=O)Nc2ccc(CN3CCN(C)CC3)c(C(F)(F)F)c2)cc1C#Cc1cnc2cccnn12  remaining activity (enzyme activity, inhibitor; 23.5 nM): 83%
C[C@@H]1CN(c2cc(-c3nn(C)c4ccc(OC5(C)CC5)cc34)ncn2)C[C@H](C)O1  remaining binding (cell-free assay, competition with immobilised ligand; 1 µM): 100%
